Consider nine compounds from ChEMBL document CHEMBL3259775, “Towards the development of 5-HT₇ ligands combining serotonin-like and arylpiperazine moieties” (Eur J Med Chem, 2014).

Usually inhibition stands for the drop in the measured response relative to a control, in per cent. By Ki is commonly meant a dissociation constant, usually derived from enzyme kinetics or from competition with a known ligand. One may read the IC50 as the concentration that gives 50% inhibition. What is called Kb is the affinity of an antagonist, worked out from how it opposes an agonist.

The structures appear in SMILES notation. Calls of active or inactive are those of the source. The calls are words filed in the database; no cut-off is given here.

Test [1] addresses T1, 5-hydroxytryptamine receptor 7 (Homo sapiens, UniProt P34969). The test is described as follows: Displacement of [3H]5-HT from human 5-HT7 receptor expressed in HEK293 cells at 10^-7 mol/L after 30 mins by microbeta counting analysis. Type of test: cell-based. Background: Loss of bound radioactivity is the signal in a displacement assay; it reports binding, not function.
Test [2] concerns the target T1, 5-hydroxytryptamine receptor 7. The test is described as follows: Displacement of [3H]5-HT from human 5-HT7 receptor expressed in HEK293 cells after 30 mins by microbeta counting analysis. It is filed as cell-based.
The target is the same in test [3]. The test is described as follows: Agonist activity at human 5-HT7 receptor expressed in CHO cells assessed as stimulation of cAMP accumulation up to 10^-5 M. It is filed as functional, cell-based. (In general: cAMP levels reflect the balance of adenylyl cyclase and phosphodiesterase activity.)
Test [4] shares this target. The test can be described thus: Antagonist activity at human 5-HT7 receptor expressed in CHO cells assessed as inhibition of 5-HT-stimulated cAMP accumulation. It is filed as functional, cell-based.
Test [5] has the same target. The test is described as follows: Antagonist activity at human 5-HT7 receptor expressed in CHO cells assessed as inhibition of 5-HT-stimulated cAMP accumulation by Cheng-Prusoff method. Type of test: functional, cell-based.
The target is the same in test [6]. The test can be described thus: Antagonist activity at human 5-HT7 receptor expressed in CHO cells assessed as residual 5-HT-stimulated cAMP accumulation at 1 uM relative to control.
For test [7], the target named is T2, 5-hydroxytryptamine receptor 1A (Homo sapiens) (UniProt P08908).
T2 sequence (whole entry): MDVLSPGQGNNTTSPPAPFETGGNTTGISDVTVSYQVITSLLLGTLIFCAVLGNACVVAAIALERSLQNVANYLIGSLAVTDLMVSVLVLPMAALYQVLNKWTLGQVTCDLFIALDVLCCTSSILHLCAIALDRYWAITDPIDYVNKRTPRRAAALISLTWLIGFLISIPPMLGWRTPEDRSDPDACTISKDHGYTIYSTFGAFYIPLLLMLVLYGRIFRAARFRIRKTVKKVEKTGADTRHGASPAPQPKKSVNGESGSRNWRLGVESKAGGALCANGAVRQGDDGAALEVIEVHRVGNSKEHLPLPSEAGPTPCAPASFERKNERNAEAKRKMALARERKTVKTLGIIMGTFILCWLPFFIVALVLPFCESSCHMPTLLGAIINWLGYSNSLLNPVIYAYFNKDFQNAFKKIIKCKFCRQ
The test is described as follows: Displacement of [3H]-8-OH-DPAT from human recombinant 5-HT1A receptor expressed in HEK293 cells at 1 uM by scintillation counting analysis relative to control. Type of test: cell-based.

Test [8] has as its target 5-hydroxytryptamine receptor 1B (Homo sapiens) (UniProt P28222). The test is described as follows: Binding affinity to recombinant human 5-HT1B receptor expressed in CHO cells at 1 uM by radioligand displacement assay relative to control. Type of test: cell-based.
Test [9] concerns the target 5-hydroxytryptamine receptor 1D (Rattus norvegicus) (UniProt P28565). The test can be described thus: Binding affinity to rat recombinant 5-HT1D receptor expressed in CHO cells at 1 uM by radioligand displacement assay relative to control. Type of test: cell-based.
Test [10] concerns the target 5-hydroxytryptamine receptor 2A (Homo sapiens) (UniProt P28223). The test can be described thus: Binding affinity to human recombinant 5-HT2A receptor expressed in HEK293 cells at 1 uM by radioligand displacement assay relative to control. Type of test: cell-based.
Test [11] deals with 5-hydroxytryptamine receptor 2B (Homo sapiens) (UniProt P41595). The test can be described thus: Binding affinity to human recombinant 5-HT2B receptor expressed in CHO cells at 1 uM by radioligand displacement assay relative to control. Type of test: cell-based.
Test [12] has as its target T3, 5-hydroxytryptamine receptor 2C (Homo sapiens) (UniProt P28335).
T3 sequence (whole entry): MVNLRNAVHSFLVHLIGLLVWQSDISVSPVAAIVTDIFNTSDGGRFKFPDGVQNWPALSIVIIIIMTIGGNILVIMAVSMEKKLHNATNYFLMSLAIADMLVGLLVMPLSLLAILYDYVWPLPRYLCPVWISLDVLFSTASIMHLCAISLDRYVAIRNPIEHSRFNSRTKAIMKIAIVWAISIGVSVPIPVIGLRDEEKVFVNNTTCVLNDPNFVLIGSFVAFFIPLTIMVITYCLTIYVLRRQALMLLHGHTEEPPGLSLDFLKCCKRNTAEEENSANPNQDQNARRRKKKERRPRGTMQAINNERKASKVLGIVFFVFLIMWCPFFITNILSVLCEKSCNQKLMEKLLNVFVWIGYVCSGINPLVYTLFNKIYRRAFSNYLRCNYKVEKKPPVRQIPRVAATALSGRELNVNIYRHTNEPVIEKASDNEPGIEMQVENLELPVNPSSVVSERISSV
The test is described as follows: Binding affinity to human recombinant 5-HT2C receptor expressed in HEK293 cells at 1 uM after 30 mins by radioligand displacement assay relative to control. It is filed as cell-based.

The target in test [13] is T4, 5-hydroxytryptamine receptor 3A (Homo sapiens) (UniProt P46098).
T4 sequence (whole entry): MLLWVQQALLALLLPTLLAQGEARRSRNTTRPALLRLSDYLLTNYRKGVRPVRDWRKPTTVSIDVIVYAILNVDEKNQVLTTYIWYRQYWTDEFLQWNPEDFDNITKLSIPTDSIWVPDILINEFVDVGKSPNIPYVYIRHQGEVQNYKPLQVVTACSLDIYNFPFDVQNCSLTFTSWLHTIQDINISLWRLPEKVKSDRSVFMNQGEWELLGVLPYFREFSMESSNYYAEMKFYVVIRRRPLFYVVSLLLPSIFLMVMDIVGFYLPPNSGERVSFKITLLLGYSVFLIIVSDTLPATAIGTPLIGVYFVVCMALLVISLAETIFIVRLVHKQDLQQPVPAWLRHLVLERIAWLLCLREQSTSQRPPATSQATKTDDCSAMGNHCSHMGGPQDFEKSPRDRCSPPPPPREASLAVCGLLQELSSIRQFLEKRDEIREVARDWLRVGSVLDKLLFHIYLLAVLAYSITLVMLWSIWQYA
The test is described as follows: Binding affinity to human 5-HT3 receptor at 1 uM by radioligand displacement assay relative to control.

In test [14] the target is 5-hydroxytryptamine receptor 4 (Homo sapiens) (UniProt Q13639). The test is described as follows: Binding affinity to human recombinant 5-HT4E receptor expressed in CHO cells at 1 uM after 30 mins by radioligand displacement assay relative to control. Type of test: cell-based.
The target of test [15] is 5-hydroxytryptamine receptor 5A (Homo sapiens) (UniProt P47898). The test can be described thus: Displacement of [3H]LSD from human recombinant 5-HT5A receptor expressed in HEK293 cells at 1 uM after 120 mins by scintillation counting analysis relative to control. It is filed as cell-based.
Test [16] addresses 5-hydroxytryptamine receptor 6 (Homo sapiens) (UniProt P50406). The test is described as follows: Binding affinity to human recombinant 5-HT6 receptor expressed in CHO cells at 1 uM after 30 mins by radioligand displacement assay relative to control. Type of test: cell-based.
In test [17] the target is T1, 5-hydroxytryptamine receptor 7. The test can be described thus: Binding affinity to human recombinant 5-HT7 receptor expressed in CHO cells after 30 mins by radioligand displacement assay. Type of test: cell-based. Put shortly: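 Membranes from receptor-expressing cells harvested at 80% confluence, homogenised and pelleted at 48,000 × g for 90 min, then protein-quantified by Bradford. Competition with 5 nmol/L [3H]5-HT and test compound for 30 min at 25 °C in 50 mM Tris-HCl pH 7.4 containing pargyline, 4 mmol/L CaCl2 and 0.05% ascorbic acid. Non-specific binding measured with excess cold 5-HT; bound radioligand separated by filtration. Ki derived from IC50 by Cheng-Prusoff; mean of four determinations in duplicate.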

The target is the same in test [18]. The test is described as follows: Displacement of [3H]5-HT from human 5-HT7 receptor expressed in HEK293 cells at 10^-5 mol/L after 30 mins by microbeta counting analysis. It is filed as cell-based. Put shortly:
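Membranes incubated 30 min at 25 °C with 5 nmol/L [3H]5-HT in 50 mM Tris-HCl pH 7.4 containing pargyline, CaCl2 and ascorbic acid, with the test compound at a single fixed concentration. Non-specific binding with 100 µM cold 5-HT; separation by filtration; result reported as % displacement.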

5-hydroxytryptamine receptor 6 (Homo sapiens), sequence (P50406 whole entry): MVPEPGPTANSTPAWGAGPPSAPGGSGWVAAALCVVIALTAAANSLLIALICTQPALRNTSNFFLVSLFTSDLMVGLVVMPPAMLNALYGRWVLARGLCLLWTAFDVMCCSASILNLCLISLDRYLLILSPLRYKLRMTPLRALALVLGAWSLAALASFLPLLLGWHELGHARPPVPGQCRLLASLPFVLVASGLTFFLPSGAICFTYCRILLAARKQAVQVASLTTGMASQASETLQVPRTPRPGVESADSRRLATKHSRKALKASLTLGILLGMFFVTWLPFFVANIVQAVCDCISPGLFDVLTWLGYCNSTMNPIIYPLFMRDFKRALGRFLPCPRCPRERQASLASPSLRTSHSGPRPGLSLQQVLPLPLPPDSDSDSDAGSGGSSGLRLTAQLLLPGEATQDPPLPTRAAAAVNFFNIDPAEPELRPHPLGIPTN
5-hydroxytryptamine receptor 2A (Homo sapiens), sequence (P28223 whole entry): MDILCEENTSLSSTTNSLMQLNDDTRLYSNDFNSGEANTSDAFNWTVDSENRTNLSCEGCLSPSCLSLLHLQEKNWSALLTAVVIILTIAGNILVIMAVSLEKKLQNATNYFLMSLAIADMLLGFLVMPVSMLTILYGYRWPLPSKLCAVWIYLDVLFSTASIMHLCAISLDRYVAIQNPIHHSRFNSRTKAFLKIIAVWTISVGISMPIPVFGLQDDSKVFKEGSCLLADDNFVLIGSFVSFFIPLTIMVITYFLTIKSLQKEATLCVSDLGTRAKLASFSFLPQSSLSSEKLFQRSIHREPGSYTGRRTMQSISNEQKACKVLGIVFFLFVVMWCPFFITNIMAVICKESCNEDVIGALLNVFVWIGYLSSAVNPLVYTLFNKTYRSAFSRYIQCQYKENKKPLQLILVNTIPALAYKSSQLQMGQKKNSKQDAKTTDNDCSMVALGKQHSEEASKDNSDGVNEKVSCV
T1 sequence (P34969 whole entry): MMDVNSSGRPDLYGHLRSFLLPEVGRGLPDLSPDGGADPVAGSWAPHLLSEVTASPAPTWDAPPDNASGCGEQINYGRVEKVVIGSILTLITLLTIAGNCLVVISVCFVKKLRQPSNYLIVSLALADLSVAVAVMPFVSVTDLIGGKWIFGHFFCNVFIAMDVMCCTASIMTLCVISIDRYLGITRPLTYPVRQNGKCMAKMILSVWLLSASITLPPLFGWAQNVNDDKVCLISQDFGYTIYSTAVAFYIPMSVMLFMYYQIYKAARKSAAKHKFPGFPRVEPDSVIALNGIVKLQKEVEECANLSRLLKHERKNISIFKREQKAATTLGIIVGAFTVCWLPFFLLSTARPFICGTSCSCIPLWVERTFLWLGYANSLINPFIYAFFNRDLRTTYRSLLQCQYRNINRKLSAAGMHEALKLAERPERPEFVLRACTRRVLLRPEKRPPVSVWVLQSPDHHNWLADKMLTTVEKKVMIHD
5-hydroxytryptamine receptor 5A (Homo sapiens), sequence (P47898 whole entry): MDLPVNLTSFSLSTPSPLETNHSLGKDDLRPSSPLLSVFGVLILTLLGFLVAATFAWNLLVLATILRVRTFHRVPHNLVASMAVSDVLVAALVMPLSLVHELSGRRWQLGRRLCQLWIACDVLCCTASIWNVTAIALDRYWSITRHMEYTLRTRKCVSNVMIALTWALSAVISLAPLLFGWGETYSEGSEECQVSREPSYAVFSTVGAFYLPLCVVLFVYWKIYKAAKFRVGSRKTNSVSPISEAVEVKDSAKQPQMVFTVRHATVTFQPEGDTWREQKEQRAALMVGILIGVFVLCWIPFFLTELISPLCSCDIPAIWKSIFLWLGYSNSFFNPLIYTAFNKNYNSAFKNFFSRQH
5-hydroxytryptamine receptor 4 (Homo sapiens), sequence (Q13639 whole entry): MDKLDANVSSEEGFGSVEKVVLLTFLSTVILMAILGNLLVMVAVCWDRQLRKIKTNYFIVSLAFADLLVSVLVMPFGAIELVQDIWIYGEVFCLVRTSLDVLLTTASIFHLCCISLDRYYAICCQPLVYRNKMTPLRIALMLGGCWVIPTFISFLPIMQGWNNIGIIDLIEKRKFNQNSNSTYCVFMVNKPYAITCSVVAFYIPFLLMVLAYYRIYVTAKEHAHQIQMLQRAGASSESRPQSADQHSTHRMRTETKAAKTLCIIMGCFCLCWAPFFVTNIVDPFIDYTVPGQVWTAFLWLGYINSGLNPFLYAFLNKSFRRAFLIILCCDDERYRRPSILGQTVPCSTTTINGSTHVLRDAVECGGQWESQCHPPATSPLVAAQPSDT
5-hydroxytryptamine receptor 2B (Homo sapiens), sequence (P41595 whole entry): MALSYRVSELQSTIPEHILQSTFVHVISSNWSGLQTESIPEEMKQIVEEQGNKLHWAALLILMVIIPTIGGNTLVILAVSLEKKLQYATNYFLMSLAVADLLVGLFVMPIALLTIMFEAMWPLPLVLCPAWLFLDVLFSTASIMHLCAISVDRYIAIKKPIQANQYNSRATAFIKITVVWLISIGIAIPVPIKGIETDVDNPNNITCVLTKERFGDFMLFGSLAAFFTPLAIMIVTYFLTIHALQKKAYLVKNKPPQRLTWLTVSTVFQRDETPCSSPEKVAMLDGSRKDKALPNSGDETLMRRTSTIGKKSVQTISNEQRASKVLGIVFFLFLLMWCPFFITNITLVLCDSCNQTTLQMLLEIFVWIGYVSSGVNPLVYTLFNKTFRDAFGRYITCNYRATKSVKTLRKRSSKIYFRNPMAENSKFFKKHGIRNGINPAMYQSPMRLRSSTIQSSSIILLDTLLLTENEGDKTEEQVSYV
5-hydroxytryptamine receptor 1D (Rattus norvegicus), sequence (P28565 whole entry): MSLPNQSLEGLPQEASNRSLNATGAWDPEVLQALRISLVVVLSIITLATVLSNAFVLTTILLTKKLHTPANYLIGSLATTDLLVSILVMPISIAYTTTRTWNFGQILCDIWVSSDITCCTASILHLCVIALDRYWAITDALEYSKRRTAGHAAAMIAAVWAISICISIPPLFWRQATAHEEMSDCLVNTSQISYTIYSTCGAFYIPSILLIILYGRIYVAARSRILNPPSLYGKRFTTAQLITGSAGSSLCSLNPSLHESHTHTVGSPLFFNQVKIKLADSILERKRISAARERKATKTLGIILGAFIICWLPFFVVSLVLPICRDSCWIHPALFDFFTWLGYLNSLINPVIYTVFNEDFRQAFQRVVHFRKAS
5-hydroxytryptamine receptor 1B (Homo sapiens), sequence (P28222 whole entry): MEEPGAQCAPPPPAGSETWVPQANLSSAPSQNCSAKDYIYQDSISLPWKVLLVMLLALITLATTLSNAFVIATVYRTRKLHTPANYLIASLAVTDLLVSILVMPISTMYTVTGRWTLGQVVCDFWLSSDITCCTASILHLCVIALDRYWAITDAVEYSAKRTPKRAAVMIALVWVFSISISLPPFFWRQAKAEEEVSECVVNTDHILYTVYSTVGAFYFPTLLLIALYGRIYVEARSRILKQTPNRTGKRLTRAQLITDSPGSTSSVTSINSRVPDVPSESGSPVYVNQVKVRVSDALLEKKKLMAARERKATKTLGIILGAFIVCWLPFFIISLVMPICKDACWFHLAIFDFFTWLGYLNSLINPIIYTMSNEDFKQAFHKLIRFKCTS

`Oc1ccc2[nH]cc(CCN3CCN(C4CCCC4)CC3)c2c1`: the inhibition in [1] was found to be 1%.
In turn, `CN(CCCCN1CCN(c2ccccc2)CC1)c1cccc(O)c1` gave an inhibitory constant (Ki) in test [2] of 30 nM. For the same compound, in [3], the result was inactive. In [4], the IC50 turned out to be 540 nM. Moreover, in test [5], the Kb is 57 nM. Besides, in test [6], the % serotonin response worked out at 39%.
As for `CN1C[C@@H](NS(=O)(=O)N(C)C)C[C@@H]2c3cccc4c3c(cn4C)C[C@H]21`, the Kb in [5] was found to be 16 nM.
`CN(C(=O)CCCCCN1CCN(c2cccc3ccccc23)CC1)c1cccc(O)c1`: the Ki in test [2] and in [17] was 8.1 nM in each case. Also, the inhibition stood at 99% in [7]; 69% in [8]; 100% in test [9]; 99% in test [10]; 101% in test [11]; 98% in test [12]. For the same compound, the inhibition in [13] amounted to 6%; in [14] it was 16%; in [15], 70%; in test [16], 71%.
For `Oc1ccc2[nH]cc(CCN3CCN(c4ccc(-c5ccccc5)cc4)CC3)c2c1`, the inhibition amounted to 32% in test [18] and 10% in [1].
As for `Oc1ccc2[nH]cc(CCN3CCN(c4ccccc4)CC3)c2c1`, the Ki in [2] and in test [17] was 63.1 nM throughout. The inhibition in test [7] worked out at 95%; in [8], 11%; in test [9] it was 60%; in test [10], 97%; in test [11], 98%; in test [12], 66%. Further, the inhibition in [13] worked out at 1%; in [14], 17%; in test [15] it was 56%; in test [16], 18%.
With `CN(CCCN1CCN(c2ccccc2)CC1)c1cccc(O)c1`, the inhibitory constant (Ki) in test [2] and in test [17] was 20 nM each time. For the same compound, the inhibition was 101% in test [7]; 9% in [8]; 18% in [9]; 79% in test [10]; 75% in test [11]; 42% in test [12]. The inhibition was 5% in test [13], -5% in test [14], 49% in test [15] and 21% in [16]. Besides, in test [6], the % serotonin response stood at 49%.
With `Oc1ccc2[nH]cc(CCN3CCN(c4cccc5ccccc45)CC3)c2c1`, the Ki in [2] and in [17] was 11.6 nM each time. The inhibition in test [7] amounted to 100%; in test [8] it was 74%; in test [9], 99%; in test [10], 100%; in test [11] it was 98%; in [12], 98%. Moreover, the inhibition in test [13] was determined as 15%; in [14], 7%; in test [15], 94%; in [16], 76%.
As for `CCCCN1CCN(CCc2c[nH]c3ccc(O)cc23)CC1`, the inhibition in test [1] was -9%.
